# Screening data deposited in PubChem by several laboratories.
# APOBEC3G inh – APOBEC3G DNA deaminase inhibitors, primary screen, biochemical, fluorescence, single-stranded DNA substrate, uHTS; inhibition, % at 20 µM; recombinant A3G, ssDNA deamination FAM/TAMRA fluorescence; AID 493012, 2011; 330,000 compounds, 0.28% hits; DNA dC->dU-editing enzyme APOBEC-3G (Homo sapiens), Q9HC16;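 active means inhibition of at least 40% at 20 µM, with no more than 30% in the related APOBEC3A deaminase screen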
# Target sequence (Q9HC16 whole entry, looked up): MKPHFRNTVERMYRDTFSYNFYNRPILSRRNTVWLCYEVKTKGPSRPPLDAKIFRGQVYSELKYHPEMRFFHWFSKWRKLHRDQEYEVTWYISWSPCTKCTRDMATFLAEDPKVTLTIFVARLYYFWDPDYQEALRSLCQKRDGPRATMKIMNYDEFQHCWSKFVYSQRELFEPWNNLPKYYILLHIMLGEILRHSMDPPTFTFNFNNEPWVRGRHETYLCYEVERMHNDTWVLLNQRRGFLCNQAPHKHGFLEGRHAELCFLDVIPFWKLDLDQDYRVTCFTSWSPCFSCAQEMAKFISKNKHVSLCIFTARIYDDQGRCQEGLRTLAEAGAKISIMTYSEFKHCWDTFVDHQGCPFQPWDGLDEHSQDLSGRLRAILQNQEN
# Statin myotox sup – suppressors of statin myotoxicity in C2C12 myotubes, primary screen, cell-based, single point, plate reader; C2C12 myotubes + simvastatin, ATP luminescence, 48 h; scaled: DMSO 0, geranylgeraniol control 100; rescue of ATP level, % at 7.49 µM; 330,000 compounds, 0.78% hits; AID 602340, 2012;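 active means mean ATP rescue above about 67%, or every replicate alone reaching that limit, limit read from the data, passing the limit was not always enough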;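 further: myotubes were challenged with 10 µM simvastatin during compound exposure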
# ASAP1 GAP inh – inhibitors of human ASAP1 ArfGAP activity, primary screen, biochemical, fluorescence polarization; AID 624377, 2012; inhibition, % at 16.5 µM; Arf-GAP with SH3 domain, ANK repeat and PH domain-containing protein 1 (Homo sapiens), …; ASAP1-stimulated ARF1 GTP hydrolysis, GDP FP detection; 360,000 compounds, 0.19% hits; in the data active means inhibition above about 25%
# APOBEC3A inh – APOBEC3A ssDNA deaminase inhibitors, primary screen, selectivity assay for APOBEC3G inhibitor project, biochemical, FAM/TAMRA oligo cleavage fluorescence | DNA dC->dU-editing enzyme APOBEC-3A (Homo sapiens), P31941 | inhibition, % at 20 µM | 330,000 compounds, 0.41% hits | recombinant A3A, FAM/TAMRA ssDNA deamination fluorescence;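 active means at least 40% inhibition at 20 µM here, with at most 30% in a related deaminase screen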
# Target sequence (P31941 whole entry, looked up): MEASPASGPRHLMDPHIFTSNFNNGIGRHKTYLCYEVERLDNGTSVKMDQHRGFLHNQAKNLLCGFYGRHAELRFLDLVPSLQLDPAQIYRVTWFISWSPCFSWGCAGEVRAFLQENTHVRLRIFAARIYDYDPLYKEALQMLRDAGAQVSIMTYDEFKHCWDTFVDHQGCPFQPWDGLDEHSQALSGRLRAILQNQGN
# ARFGAP1 inhibitor – inhibitors of rat ARFGAP1 GAP activity, primary screen, biochemical, fluorescence polarization, GDP tracer; Arfgap1-stimulated ARF1 GTP hydrolysis, GDP FP detection; inhibition, % at 16.5 µM; 360,000 compounds, 0.26% hits; AID 651572, 2012;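 active means inhibition above a per-plate limit, mean inhibition of low control wells plus 3 SD, cut at about 25% in these data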
#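 Material: truncated rat Arfgap1 GAP domain; Incubation: compound-enzyme preincubation 20 min, reaction 120 min, detection 60 min, 25 °C; Read-out: percent inhibition of Arfgap1-stimulated GTP hydrolysis; Technique: FP, GDP Alexa 633 tracer displaced from anti-GDP antibody, 620/688 nm; Controls: No-Arfgap1 wells (100%) versus DMSO full-reaction wells (0%); Replication: single well per compound.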
# SUMO Mot1 rescue – yeast Mot1-301 growth rescue at high temperature, primary screen, SUMOylation pathway inhibitor project, S. cerevisiae, ATP luminescence, 38.5C | 320,000 compounds, 1% hits | growth rescue, % at 18.8 µM | S. cerevisiae Mot1-301 growth rescue; percent above DMSO median, 100 means doubled;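 active means every valid replicate shows activation above 250% relative to neutral control wells; inactive means the rest, any valid replicate at or below 250%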
# APOBEC3A confirm – APOBEC3A deaminase inhibitors, retest, confirmation, selectivity assay for APOBEC3G inhibitor project, biochemical, single concentration, fluorescence readout; shares compounds with APOBEC3A inh; recombinant A3A, ssDNA deaminase UDG fluorescence assay; inhibition, % at 20 µM; 1,400 compounds, 63% hits;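 active means inhibition reaching a set limit, 80% of the first screen's cutoff, at 20 µM in any replicate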
# UDG ctr A3A – E. coli UDG inhibitors, confirmation, counter-screen for APOBEC3A inhibitor project, biochemical, single concentration, fluorescence, FAM/TAMRA oligo; shares compounds with APOBEC3A inh; UDG counterscreen, FAM/TAMRA uracil oligo fluorescence; inhibition, % at 20 µM; 1,000 tested, under 10 active; AID 504714, 2011; call rule not given here
# A number is an active result; - = inactive; . = no result given. In the library only some 2.1% were active in any assay of this set; here they are far more common.
SMILES,APOBEC3G inh,Statin myotox sup,ASAP1 GAP inh,APOBEC3A inh,ARFGAP1 inhibitor,SUMO Mot1 rescue,APOBEC3A confirm,UDG ctr A3A
Cc1ccc(SCCC(=O)NC2CC2)cc1,-,-,-,-,-,-,.,.
O=C(Cc1ccccn1)NCC[C@H]1CC[C@H](NC(=O)CN2CCOCC2)[C@H](CO)O1,.,-,.,.,.,.,.,.
COc1cc(/C=C/c2cccc[n+]2C)ccc1OCC(=O)Nc1cccc(Cl)c1,-,-,-,81,-,-,75,-
C[C@H]1CN([C@@H](C)CO)C(=O)c2cc(NC(=O)NC3CCCCC3)ccc2O[C@H]1CN(C)Cc1ccncc1,.,-,.,.,.,.,.,.
COCCCNC(=O)c1ccccc1N(Cc1ccccc1)S(=O)(=O)c1ccccc1,-,-,-,55,-,-,-,.
COc1cc2c(C#N)c(N3CCN(C)CC3)nc(N)c2c(N)n1,-,.,-,-,-,.,.,.
COc1ccccc1S(=O)(=O)N[C@@H]1CC[C@@H](CCNC(=O)C2CCC2)O[C@H]1CO,.,-,.,.,.,.,.,.
COc1ccc(NC(=O)COc2ccc(/C=C/c3cc[n+](C)cc3)cc2OC)cc1,-,-,-,52,-,-,76,-
C[C@@H]1CN([C@@H](C)CO)C(=O)c2cc(-c3ccccc3F)cnc2O[C@H]1CN(C)C(=O)CN(C)C,.,-,.,.,.,.,.,.
CC(C)C(CO)N1CCN(Cc2ccccc2)CCC1=O (centres undefined),-,-,-,61.4,-,-,51.3,-
CC1CC(C)(C)OC(C[N+]2(C)CCCCC2)O1 (centres undefined),-,.,-,49,-,-,77,-
CC12CCC(C[N+](C)(C)C1)C2(C)C (centres undefined),-,-,-,65.1,-,-,68.8,-
O=C(N[C@H]1CC[C@@H](CC(=O)N2CCCCC2)O[C@@H]1CO)c1ccc2c(c1)OCO2,.,-,.,.,.,.,.,.
CC(C)NC(=O)Nc1ccc2c(c1)C(=O)N([C@@H](C)CO)C[C@H](C)[C@@H](CN(C)Cc1ccccc1)O2,.,-,.,.,.,.,.,.
CCn1c(C)cc(/C=C2\NC(=O)N(CC(=O)Nc3ccc(F)cc3)C2=O)c1C,-,.,-,66,-,-,74,-
O=C(NC1=NCCS1)C1CCN(S(=O)(=O)c2cc([N+](=O)[O-])ccc2Cl)CC1,-,-,-,53,-,-,53,-
CCCNC(=O)[C@@H]1[C@@H](CO)[C@@H]2Cn3c(cccc3=O)[C@H]1N2C(=O)C1CCCC1,.,-,.,.,.,.,.,.
N#Cc1c(-c2ccco2)c2c([nH]c1=S)CCCC2,-,-,-,-,-,-,.,.
CC(C)(C)C1CCC(OC(=O)C[N+]2(C)CCCCC2)CC1 (centres undefined),-,.,-,90,-,-,84,-
CC1=NC(=O)C(N=Nc2cccc(C(=O)O)c2)N1c1ccccc1 (centres undefined),-,.,-,42.5,-,-,63.2,-
Cc1ccc(S(=O)(=O)c2c(N)n(CCCO)c3nc4ccccc4nc23)cc1,-,.,-,-,-,-,.,.
O=C1CCc2cc(S(=O)(=O)Nc3ccccc3F)ccc2N1,-,-,-,99,-,-,-,.
N#C/C(=C/c1ccccc1OCc1ccc(F)cc1)c1ccc(C(=O)O)cc1,-,-,-,67,-,-,-,.
CN1CCN(S(=O)(=O)c2cccc(C(=O)Nc3cc(C(F)(F)F)ccc3N3CCCCC3)c2)CC1,-,-,-,44,-,-,-,.
O=C(OCc1cc(=O)n2c(n1)sc1ccccc12)c1ccc2c(=O)n3c(nc2c1)CCC3,-,-,-,-,-,-,.,.
SMILES,APOBEC3G inh,Statin myotox sup,ASAP1 GAP inh,APOBEC3A inh,ARFGAP1 inhibitor,SUMO Mot1 rescue,APOBEC3A confirm,UDG ctr A3A
CSc1ccc(S(=O)(=O)N2CCC(C(=O)NCc3ccccn3)CC2)cc1,-,-,-,59.5,-,-,53.2,-
CC/C(=N\NC(=O)c1nnn(-c2nonc2N)c1-c1ccc2c(c1)OCO2)c1ccccc1,-,-,-,-,-,-,.,.
Cc1ccc(S(=O)(=O)Nc2ccc3c(c2)C(=O)N([C@H](C)CO)C[C@@H](C)[C@@H](CN(C)C(=O)Nc2c(C)noc2C)O3)cc1,.,-,.,.,.,.,.,.
NC(=O)c1ccc(NC(=O)COC(=O)c2cc3c(s2)CCC3)cc1,-,-,-,55,-,-,43,-
N#C[C@@H]1[C@@H](c2ccc(-c3ccncc3)cc2)[C@@H](CO)N1C(=O)C1CCC1,.,-,.,.,.,.,.,.
Cc1cccc(C(=O)OCC(=O)NCCNC(=O)COC(=O)c2cccc(C)c2C)c1C,-,-,-,40,-,-,-,.
COc1ccc(NC(=O)COc2ccc(/C=C/c3cccc[n+]3C)cc2OC)cc1,-,-,-,86,-,-,75,-
CCCCOc1ccc(NC(=O)CCSc2nccn2C)cc1,-,.,-,42,-,-,-,.
CNC[C@H]1Oc2cc(-c3ccccc3F)ccc2S(=O)(=O)N([C@H](C)CO)C[C@@H]1C,.,-,.,.,.,.,.,.
CO[C@H]1CN(C)C(=O)c2cc(NC(=O)C3CCC3)ccc2OC[C@H](C)N(CC2CCCCC2)C[C@H]1C,.,-,.,.,.,.,.,.
COc1cc(/C=C/c2cc[n+](C)cc2)ccc1OCC(=O)Nc1ccc(Cl)c(Cl)c1,-,-,-,81,-,-,78,-
CCCN1CN=C(Nc2nc3ccccc3o2)NC1,-,.,-,-,-,-,.,.
CC(C)[C@H](NC(=O)Cc1ccccc1)C(=O)OCc1cc(=O)n2c(n1)sc1ccccc12,-,.,-,42.8,-,-,-,.
COc1ccc(C(=O)NCC(=O)OCCCOC(=O)CNC(=O)c2ccc(OC)c(OC)c2)cc1OC,-,-,-,42,-,-,-,.
COc1cc(OC)cc(C(=O)N[C@H](C(=O)NCCc2c[nH]c3ccccc23)C(C)C)c1,-,-,-,-,-,-,.,.
